High-throughput results (PubChem BioAssay)
GASC1 inh – blocks human GASC-1 (KDM4C) demethylase activity | Q9H3R0 | GST-KDM4C 2-372, H3K9me3 peptide, LANCE TR-FRET | inhibition, % at 12.5 µM | 0.15% of 96,000 active | AID 720574;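 active = mean replicate inhibition above about 25%, with at least 55% of replicates also reaching it, limit read from the data, passing the limit was not always enough; inconclusive = only one of those two conditions met; inactive = neither condition met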
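System: N-terminal GST-fused human GASC-1 (KDM4C) fragment, residues 2-372; amount: enzyme final amount 10 nM; incubation: reaction 30 min RT, detection step 1 h RT; medium: HEPES buffer, pH 7.5, plus ascorbate; technique: LANCE TR-FRET, Eu antibody, ULight-streptavidin, EDTA, ex 340 nm, em 618/671 nm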
T cruzi growth-1 – blocks T. cruzi growth in NIH3T3 culture; T. cruzi beta-gal in NIH3T3, GalScreen luminescence, 90 h; inhibition, % at 8.34 µM; 5.9% of 77,000 active; AID 624255;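 active = mean inhibition above about 93%, with at least 55% of replicates each passing it, limit read from the data, passing the limit was not always enough; inconclusive = only one of those two conditions holds; inactive = neither condition holds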
IDH1 R132H inh – blocks human IDH1 R132H reductase activity | O75874 | diaphorase/resazurin fluorescence, 60 min | inhibition, % at 10 µM | 0.18% of 70,000 active | AID 624101; in the data active = inhibition above about 34%; inconclusive = no clear call, values can overlap the other calls; inactive = below about 11%
Target sequence (O75874 whole entry R132H): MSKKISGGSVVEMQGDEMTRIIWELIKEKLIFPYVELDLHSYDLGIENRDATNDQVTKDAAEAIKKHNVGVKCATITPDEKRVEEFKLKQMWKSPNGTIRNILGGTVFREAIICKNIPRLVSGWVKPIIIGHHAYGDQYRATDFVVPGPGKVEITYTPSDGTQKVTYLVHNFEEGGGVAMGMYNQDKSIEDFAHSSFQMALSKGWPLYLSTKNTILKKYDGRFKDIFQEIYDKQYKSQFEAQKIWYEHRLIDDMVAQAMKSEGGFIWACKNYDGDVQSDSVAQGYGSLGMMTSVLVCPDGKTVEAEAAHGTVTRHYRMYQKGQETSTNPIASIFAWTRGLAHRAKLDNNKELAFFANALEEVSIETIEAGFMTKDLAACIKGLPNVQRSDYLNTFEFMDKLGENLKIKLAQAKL
T cruzi growth-2 – Trypanosoma cruzi proliferation inhibition. inhibition, % at 8.35 µM. AID 651739. T. cruzi beta-gal in NIH3T3, GalScreen luminescence, 90 h. 72% of 5,600 active. shares compounds with T cruzi growth-1;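 active = mean replicate inhibition above about 95% and at least 55% of replicates individually reaching it, limit read from the data; inconclusive = only one of the two criteria is met; inactive = neither criterion is met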
T cruzi growth-3 – Trypanosoma cruzi proliferation inhibition. T. cruzi beta-gal in NIH3T3, GalScreen luminescence, 90 h. inhibition, % at 2.09 µM. 21% of 5,600 active. shares compounds with T cruzi growth-1;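 active = mean inhibition above about 95%, with at least 55% of replicates also reaching it, limit read from the data; inconclusive = meets just one of the two conditions; inactive = meets neither condition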
NIH3T3 tox – cytotoxicity in mouse NIH/3T3 fibroblasts; shares compounds with T cruzi growth-1; NIH/3T3 viability, CellTiter-Glo ATP luminescence, 90 h; cytotoxicity (signal decrease), % at 8.35 µM; 14% of 5,600 active;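 active = mean signal decrease across replicates above about 35% based on untreated-well scatter, with enough replicates individually passing, limit read from the data; inconclusive = no rule stated though some were filed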
NIH3T3 tox 2 – kills mouse NIH/3T3 fibroblasts. 56% of 5,600 active. inhibition, % at 24.9 µM. shares compounds with T cruzi growth-1. NIH/3T3 viability, CellTiter-Glo ATP luminescence, 90 h;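 active = mean loss of cell viability signal at or above a set limit, and enough replicates individually reaching it; inconclusive = meets only the mean limit or only the replicate share; inactive = meets neither condition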
Hits are given with their value; 0 = inactive; ? = inconclusive; - = no result given. This excerpt belongs to a sample that is enriched for hits.

SMILES	GASC1 inh	T cruzi growth-1	IDH1 R132H inh	T cruzi growth-2	T cruzi growth-3	NIH3T3 tox	NIH3T3 tox 2
C[C@H]1CCCCO[C@@H](CN(C)C(=O)Nc2ccc3c(c2)OCO3)[C@@H](C)CN([C@@H](C)CO)C(=O)c2cc(NC(=O)Nc3ccccc3)ccc2O1	0	117	-	111	0	0	0
COc1cccc(NC(=O)Nc2ccc3c(c2)C(=O)N(C)C[C@H](OC)[C@H](C)CN(C)[C@@H](C)CO3)c1	0	0	0	-	-	-	-
Cc1ccc(NC(=O)CSc2nnc(-c3ccc(C)c(Cl)c3)n2C)cc1Cl	-	-	0	-	-	-	-
Cc1ccccc1-c1ccc([C@@H]2[C@@H](CO)N3CCCCN(C(=O)Nc4ccc(F)cc4)C[C@H]23)cc1	0	0	-	-	-	-	-
C[C@H]1CCCCO[C@@H](CN(C)S(=O)(=O)c2ccc(F)cc2)[C@@H](C)CN([C@@H](C)CO)C(=O)c2cc(NC(=O)C3CCCCC3)ccc2O1	0	0	0	-	-	-	-
Cc1ccc(S(=O)(=O)Nc2ccc3c(c2)C(=O)N([C@@H](C)CO)C[C@@H](C)[C@H](CN(C)Cc2ccc(-c4ccccc4)cc2)O3)cc1	0	0	-	-	-	-	-
Cc1ccccc1S(=O)(=O)N1CC[C@@H]2[C@H]1c1cc(-c3ccc(F)cc3)ccc1N[C@@H]2CO	0	0	-	-	-	-	-
C[C@H]1CN([C@@H](C)CO)C(=O)Cc2cc(NC(=O)C3CCCCC3)ccc2O[C@@H]1CN(C)Cc1ccc(-c2ccccc2)cc1	0	99	0	104	0	0	0
COc1cccc(NC(=O)N[C@H]2C=C[C@H](CC(=O)N3CCOCC3)O[C@H]2CO)c1	0	-	-	-	-	-	-
CN(C)C(=O)c1cccc(-c2ccc3c(c2)[C@H]2[C@H](CCN2C(=O)c2ccccc2)[C@@H](CO)N3C)c1	0	102	-	100	0	0	0
COc1cccc(CN2CCC3(CC2)CN(C(=O)C2CC2)[C@@H](CO)c2[nH]c4cc(OC)ccc4c23)c1	0	-	-	-	-	-	-
CCc1csc(N2[C@H](CO)[C@@H](c3ccc(-c4ccc(F)cc4)cc3)[C@@H]2C#N)n1	0	103	-	102	0	0	103
C[C@H](CO)N1C[C@H](C)[C@H](CN(C)Cc2cccc(F)c2)Oc2cc(-c3ccc(F)cc3)ccc2S1(=O)=O	0	0	0	-	-	-	-
COc1cccc(S(=O)(=O)N[C@@H]2CC[C@@H](CCn3cc(-c4ccccc4)nn3)O[C@@H]2CO)c1	0	0	0	-	-	-	-
C[C@@H]1CCCCO[C@@H](CN(C)C(=O)Nc2ccccc2)[C@H](C)CN([C@@H](C)CO)C(=O)c2cc(NC(=O)Nc3ccc4c(c3)OCO4)ccc2O1	0	0	-	-	-	-	-
O=C(C[C@H]1CC[C@@H]2[C@H](COC[C@H](O)CN2C(=O)C2CCCC2)O1)NCc1ccncc1	0	0	-	-	-	-	-
C[C@@H]1CCCCO[C@@H](CN(C)S(=O)(=O)c2ccc(Cl)cc2)[C@@H](C)CN([C@@H](C)CO)C(=O)c2cc(NC(=O)C3CCCCC3)ccc2O1	0	108	0	108	0	0	?
CO[C@@H]1CN(C)C(=O)c2ccc(NS(=O)(=O)c3ccccc3)cc2OC[C@@H](C)N(Cc2nccs2)C[C@@H]1C	0	0	0	-	-	-	-
C[C@@H]1CCCCO[C@@H](CN(C)C(=O)Nc2ccc3c(c2)OCO3)[C@H](C)CN([C@H](C)CO)C(=O)c2cc(NC(=O)NC3CCCCC3)ccc2O1	0	?	-	108.1	0	0	0
O=C(Cc1cccnc1)N1[C@H](CO)[C@@H]2c3ccccc3NC[C@@H]21	0	0	-	-	-	-	-
CC(=O)CCCC1Cc2cccc(O)c2C(=O)O1 (configuration not stated)	-	-	0	-	-	-	-
O=S(=O)(c1ccccc1F)N1C[C@@H]2N[C@H](C1)C2c1ccc(-c2cccnc2)cc1 (some centres not stated)	0	-	-	-	-	-	-
C[C@@H]1CCCCO[C@@H](CN(C)C(=O)Nc2ccc3c(c2)OCO3)[C@H](C)CN([C@@H](C)CO)C(=O)c2cc(NC(=O)Nc3ccc(F)cc3)ccc2O1	0	0	0	-	-	-	-
C[C@@H]1CCCCO[C@H](CN(C)C(=O)Nc2ccc(C(F)(F)F)cc2)[C@H](C)CN([C@H](C)CO)C(=O)c2cc(NS(=O)(=O)c3cccs3)ccc2O1	0	98	0	103	112	0	0
CCc1cnc(N2[C@H](CO)[C@@H](c3ccccc3)[C@@H]2C#N)s1	0	0	-	-	-	-	-
SMILES	GASC1 inh	T cruzi growth-1	IDH1 R132H inh	T cruzi growth-2	T cruzi growth-3	NIH3T3 tox	NIH3T3 tox 2
O=C(NC1CCCC1)[C@H]1[C@H](CO)[C@H]2Cn3c(cccc3=O)[C@@H]1N2C(=O)CC1CC1	0	0	-	-	-	-	-
Cn1cnc(S(=O)(=O)N2CC[C@@H]3[C@H]2c2cc(-c4cccc(F)c4)ccc2N[C@@H]3CO)c1	0	?	-	101	0	0	0
N#C[C@@H]1[C@H](c2ccccc2)[C@@H](CO)N1C(=O)c1cccnc1	0	0	-	-	-	-	-
O=C(Nc1ccccc1)N1C[C@@H]2[C@H](c3ccccc31)[C@H](CO)N2Cc1ccccc1Cl	0	?	-	97	0	0	0
O=C(C[C@H]1C[C@@H]2c3cc(NC(=O)C4CCOCC4)ccc3O[C@@H]2[C@@H](CO)O1)NC1CCCCC1	0	0	0	-	-	-	-
O=C(NCC[C@@H]1CC[C@H](NC(=O)C2CCC2)[C@@H](CO)O1)Nc1ccc(Cl)cc1	0	-	0	-	-	-	-
NS(=O)(=O)c1ccc(CNC(=O)c2cc(-c3ccccn3)nc3ccc(Br)cc23)cc1	-	-	0	-	-	-	-
CC(C)CC#Cc1ccc2c(c1)O[C@H](CN(C)Cc1ccccc1)[C@H](C)CN([C@@H](C)CO)S2(=O)=O	0	122.3	0	0	110.8	0	106.7
CCCNC(=O)N1[C@@H](C#N)[C@@H](c2ccc(C#Cc3ccc(F)cc3)cc2)[C@@H]1CO	0	103	-	107	103	0	?
C[C@H](CO)N1C[C@H](C)[C@H](CN(C)Cc2ccc(F)cc2)Oc2cc(C#Cc3ccccn3)ccc2S1(=O)=O	0	123.9	0	109.1	0	0	0
Cc1ccc(-c2ccc3c(c2)O[C@H](CN(C)C(=O)C2CCCCC2)[C@@H](C)CN([C@H](C)CO)S3(=O)=O)cc1	0	112.4	0	107.7	102.6	0	93.8
C[C@@H]1CN([C@@H](C)CO)C(=O)c2cc(NC(=O)Nc3ccccc3)ccc2O[C@@H](C)CCCCO[C@@H]1CN(C)C(=O)Nc1ccc2c(c1)OCO2	0	0	0	-	-	-	-
C[C@@H]1CN([C@H](C)CO)C(=O)Cc2cc(NS(=O)(=O)c3ccc(F)cc3)ccc2O[C@H]1CN(C)Cc1ccc(C(F)(F)F)cc1	0	0	0	-	-	-	-
C[C@H](CO)N1C[C@H](C)[C@H](CN(C)Cc2ccc(-c3ccccc3)cc2)Oc2ccc(NS(=O)(=O)c3ccc(F)cc3)cc2C1=O	0	0	0	-	-	-	-
